Assay outcomes from PubChem.
NS3 helicase inh = inhibitors of HCV NS3 helicase, primary screen, biochemical, Cy5 molecular beacon fluorescence. Hepatitis C virus NS3 helicase. NS3 helicase DNA unwinding. inhibition, % at 10.9 µM. hit rate 0.56% among 290,000;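 active = inhibition above the mean of all tested compounds plus 3 SD, set per campaign, cut at about 35% in these data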
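test system = hepatitis C virus NS3 helicase domain fragment enzyme | reagent = annealed dual-labelled DNA beacon duplex, ATP-started | times = 1 h at 25 °C | detection = Cy5 fluorescence, 0 and 60 min reads | read-out basis = percent inhibition from t60/t0 fluorescence ratio | control set = DMSO and thioflavine S | replication = one well per compound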
GRK2 aptamer HTS = compounds blocking aptamer binding on GRK2 – biochemical, human GRK2, bead flow cytometry, HTS, primary screen; FAM-aptamer displacement from GRK2; Beta-adrenergic receptor kinase 1 (Homo sapiens), P25098; hit rate 0.59% among 330,000; AID 488847, 2010; inhibition of aptamer binding, % at 10 µM;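 active = inhibition of aptamer binding above 40%, roughly 3 SD of noise, on plates passing a quality check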;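 also: median bead fluorescence of bound FAM aptamer so fluorescent compounds give negative values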
DAGLB inh = DAGLB lipase inhibitors, primary screen, biochemical, fluorescence, HTS | Diacylglycerol lipase-beta (Homo sapiens), Q8NCG7 | HEK293T DAGLB membrane lysate, EnzChek fluorogenic substrate | inhibition, % at 5.17 µM | hit rate 0.059% among 340,000; in the data active = inhibition above about 34%
GPR7 antag = GPR7 receptor antagonists, primary screen, cell-based, fluorescence, single concentration; hit rate 1.1% among 290,000; GPR7-expressing cells, fluorescence antagonist assay; Neuropeptides B/W receptor type 1 (Homo sapiens), P48145; inhibition, % at 4.4 µM; in the data active = inhibition above about 16%, passing the limit was not always enough;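 also: cells stimulated with the agonist NPW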
Target sequence (P48145 whole entry, looked up): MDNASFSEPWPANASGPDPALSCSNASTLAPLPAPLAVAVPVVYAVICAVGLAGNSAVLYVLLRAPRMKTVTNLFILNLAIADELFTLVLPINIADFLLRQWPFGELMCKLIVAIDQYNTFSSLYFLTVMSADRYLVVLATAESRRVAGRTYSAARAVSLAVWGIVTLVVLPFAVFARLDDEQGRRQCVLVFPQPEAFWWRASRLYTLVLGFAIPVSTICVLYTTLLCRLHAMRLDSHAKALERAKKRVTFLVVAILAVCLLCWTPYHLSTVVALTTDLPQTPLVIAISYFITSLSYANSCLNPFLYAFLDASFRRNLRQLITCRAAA
DNA FID counter = compounds displacing fluorescent DNA intercalator, primary screen, artefact control for HCV NS3 helicase inhibitor project, biochemical, FID fluorescence; DNA fluorescent intercalator displacement; hit rate 0.17% among 290,000; inhibition, % at 7.9 µM; in the data active = inhibition above about 37%;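 also: higher means more ethidium bromide displaced from hairpin DNA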
core dimer inh = inhibitors of HCV core protein dimerization, primary screen, biochemical, TR-FRET, high-throughput. TR-FRET GST/Flag-core106 dimerization, 1536-well. inhibition, % at 5 µM. hit rate 0.33% among 300,000. AID 1899, 2009;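 active = inhibition above the mean of all tested compounds plus 3 SD, set per screening campaign, cut at about 45% in these data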
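Test system: GST/Flag-tagged HCV core106 proteins; Medium: KF-containing HEPES buffer, pH 7.45, DTT, CHAPS, BSA; Times: compound-protein-antibody incubation 4 h at 22.5 °C; Detection: TR-FRET 671 and 617 nm emission; Benchmarks: wells lacking GST-core106 and wells with excess unlabelled core106.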
Hits are given with their value. Sampled rows, rich in hits. Any-hit rate of the full collection: about 2.2%.

Screening CC(=O)N/C(=C/c1ccc2c(c1)OCO2)C(=O)NCC(=O)O returned NS3 helicase inh inactive, GRK2 aptamer HTS inactive, DAGLB inh inactive, GPR7 antag inactive, DNA FID counter inactive and core dimer inh inactive.
Screening COc1ccc(NC(=S)N(CCc2ccc(OC)c(OC)c2)Cc2ccccn2)cc1 returned NS3 helicase inh inactive, GRK2 aptamer HTS inactive, DAGLB inh inactive, GPR7 antag inactive, DNA FID counter inactive and core dimer inh inactive.
Screening Cc1ccc(C2=NN(C(=O)CCl)C(c3ccco3)C2)o1 (stereo unspecified) returned NS3 helicase inh inactive, DAGLB inh inactive, GPR7 antag inactive and DNA FID counter inactive.
For Cc1onc(-c2ccccc2)c1-c1ccnn1C(=O)NC(C)C the results were NS3 helicase inh inactive, GRK2 aptamer HTS inactive, DAGLB inh inactive, GPR7 antag inactive, DNA FID counter inactive and core dimer inh inactive.
For Cc1cccc(Nc2ncnc3nc[nH]c23)c1 the results were NS3 helicase inh inactive, GRK2 aptamer HTS inactive, DAGLB inh inactive, GPR7 antag 19, DNA FID counter inactive and core dimer inh inactive.
O=C(/C=C/c1cccc([N+](=O)[O-])c1)N1CCN(c2ccccc2F)CC1 was read as NS3 helicase inh inactive, GRK2 aptamer HTS inactive, DAGLB inh inactive, GPR7 antag inactive, DNA FID counter inactive and core dimer inh inactive.
Cc1sccc1C1C(C#N)=C(N)SC(N)=C1C#N was read as NS3 helicase inh inactive, GRK2 aptamer HTS inactive, GPR7 antag inactive, DNA FID counter inactive and core dimer inh 60.
`COc1ccc(-c2cc3c(=O)n(CC(=O)NCCCN4CCC(N5CCCCC5)CC4)ncn3n2)cc1` gave NS3 helicase inh inactive, GRK2 aptamer HTS inactive, DAGLB inh inactive, GPR7 antag inactive, DNA FID counter 40 and core dimer inh inactive.
`Cc1ccc(C(=O)N(C)Cc2ccc(N3CCOCC3)cc2)cc1S(=O)(=O)NCc1ccccc1` gave GRK2 aptamer HTS inactive and DAGLB inh inactive.
COc1ccc(-c2nc(NCCCN(C)C)c3ccccc3n2)cc1 was read as NS3 helicase inh inactive, GRK2 aptamer HTS inactive, DAGLB inh inactive, GPR7 antag inactive, DNA FID counter 78.7 and core dimer inh inactive.
`CCOC(=O)N1CCN(C(=O)C(=O)c2cn(CC(=O)N3CCCCCC3)c3ccccc23)CC1` gave NS3 helicase inh inactive, GRK2 aptamer HTS inactive, DAGLB inh inactive, GPR7 antag inactive, DNA FID counter inactive and core dimer inh inactive.
Screening O=C(CSc1nc2ccccc2[nH]1)c1c[nH]c2ccccc12 returned NS3 helicase inh inactive, GRK2 aptamer HTS inactive, DAGLB inh inactive, GPR7 antag inactive, DNA FID counter inactive and core dimer inh inactive.
Cc1cc(C)cc(NC(=O)CSc2nnnn2-c2cccnc2)c1 was read as NS3 helicase inh inactive, GRK2 aptamer HTS inactive, DAGLB inh inactive, GPR7 antag inactive, DNA FID counter inactive and core dimer inh inactive.
Screening N=C1/C(=C\c2ccc(-c3cc(Cl)cc(Cl)c3)o2)C(=O)N=C2SC=C(c3ccccc3)N12 returned NS3 helicase inh inactive, GRK2 aptamer HTS inactive, DAGLB inh inactive, GPR7 antag inactive, DNA FID counter inactive and core dimer inh 49.
`Cc1cc(C2C(C#N)=C(N)SC(N)=C2C#N)c(C)s1` gave NS3 helicase inh inactive, GRK2 aptamer HTS inactive, DAGLB inh inactive, GPR7 antag inactive, DNA FID counter inactive and core dimer inh 51.
`CCC1=NNc2cccc3c(OC)ccc1c23` gave NS3 helicase inh inactive, GRK2 aptamer HTS 81, GPR7 antag inactive, DNA FID counter inactive and core dimer inh inactive.
Screening O=C(CNC(=O)c1ccco1)NCC(=O)OCc1c(F)cccc1Cl returned NS3 helicase inh inactive, GRK2 aptamer HTS inactive, DAGLB inh inactive, GPR7 antag inactive, DNA FID counter inactive and core dimer inh inactive.
For Cc1ccc(-c2cc(-c3ccc(C)o3)nc(N)c2C#N)cc1 the results were NS3 helicase inh inactive, GRK2 aptamer HTS inactive, DAGLB inh inactive, GPR7 antag inactive, DNA FID counter inactive and core dimer inh 60.4.
`O=C(CSc1ccsc1[N+](=O)[O-])N1CCN(c2ccc(Cl)cc2)CC1` gave NS3 helicase inh inactive, GRK2 aptamer HTS inactive, DAGLB inh inactive, GPR7 antag inactive, DNA FID counter inactive and core dimer inh 67.
`CCOC(=O)c1cnc2c(CC)cccc2c1NCCCN1CCOCC1` gave NS3 helicase inh inactive, GRK2 aptamer HTS inactive, DAGLB inh inactive, GPR7 antag inactive, DNA FID counter 52 and core dimer inh inactive.
`CCOC(=O)c1[nH]c(C)c(CN(C(C)=O)c2ccc(OCC)cc2)c1C` gave NS3 helicase inh inactive, GRK2 aptamer HTS inactive, DAGLB inh inactive, GPR7 antag 22, DNA FID counter inactive and core dimer inh inactive.
CCc1ccc(NC(=O)CN(CC(=O)Nc2ccc(CC)cc2)CC(C)O)cc1 (stereo unspecified) was read as NS3 helicase inh inactive, GRK2 aptamer HTS inactive, DAGLB inh inactive, GPR7 antag inactive, DNA FID counter inactive and core dimer inh inactive.
For COc1ccc(CCN2CCCn3c2nc2c3c(=O)n(C)c(=O)n2C)cc1OC the results were NS3 helicase inh inactive, DAGLB inh inactive, GPR7 antag inactive and DNA FID counter inactive.
`COc1ccc(OC)c(N(CC(=O)Nc2ccccc2C(=O)NCc2ccco2)S(C)(=O)=O)c1` gave NS3 helicase inh inactive, GRK2 aptamer HTS inactive, DAGLB inh inactive, GPR7 antag inactive, DNA FID counter inactive and core dimer inh inactive.
O=C(CCCN1C(=O)/C(=C\c2ccco2)SC1=S)Nc1ccc2ccccc2c1 was read as NS3 helicase inh inactive, GRK2 aptamer HTS inactive, DAGLB inh inactive, GPR7 antag inactive, DNA FID counter inactive and core dimer inh 46.
Screening CCOC(=O)Nc1ccc2c(c1)nc(CN1CCCCC1)n2C returned NS3 helicase inh inactive, GRK2 aptamer HTS inactive, DAGLB inh inactive, GPR7 antag inactive, DNA FID counter inactive and core dimer inh inactive.
`Cn1nnnc1SCC(=O)N1CCN(c2ccc(Cl)cc2)CC1` gave NS3 helicase inh inactive, GRK2 aptamer HTS inactive, DAGLB inh inactive, GPR7 antag 16, DNA FID counter inactive and core dimer inh inactive.
Screening CC(C)(C)C1CCC2(CC1)CC(=O)c1ccccc1O2 (stereo unspecified) returned GRK2 aptamer HTS inactive, DAGLB inh inactive and core dimer inh inactive.
For COc1ccccc1Cn1c(-c2ccco2)nc2nc3ccccc3nc21 the results were NS3 helicase inh inactive, GRK2 aptamer HTS inactive, DAGLB inh inactive, GPR7 antag inactive, DNA FID counter inactive and core dimer inh inactive.
For COc1ccccc1CN1C[C@@H]2C[C@@H](c3ccc(C)cc3)N3CCC[C@@]23C1=O the results were NS3 helicase inh inactive, GRK2 aptamer HTS inactive, DAGLB inh inactive, GPR7 antag inactive, DNA FID counter inactive and core dimer inh inactive.
Screening CCc1ccccc1NC(=S)N(CCCN(C)C)Cc1cc2cc3c(cc2[nH]c1=O)OCO3 returned NS3 helicase inh inactive, GRK2 aptamer HTS inactive, DAGLB inh inactive, GPR7 antag inactive, DNA FID counter 43.2 and core dimer inh inactive.
Screening CCNc1nc(-c2cc(C)n(Cc3ccco3)c2C)cs1 returned NS3 helicase inh inactive, GRK2 aptamer HTS inactive, DAGLB inh inactive, GPR7 antag inactive, DNA FID counter inactive and core dimer inh inactive.
